Screening results deposited in PubChem by The Scripps Research Institute Molecular Screening Center.
The list is not random: actives were taken first. Their share in the collection is about 1.8%.
M4 ag: CHRM4 agonism in calcium assay; activation, % at 3 µM; P08173; AID 624127; CHO-K1 hM4/Gqi5, Fluo-8 calcium fluorescence; vehicle 0%, full acetylcholine response 100%; 0.14% of 360,000 active;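 active = activation above the run mean over all test wells plus 3 SD, cut at about 32% in these data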;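 note: peak over basal fluorescence ratio per well then scaled between controls; 0% = DMSO wells and 100% = acetylcholine at EC100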
Target sequence (P08173 whole entry, looked up): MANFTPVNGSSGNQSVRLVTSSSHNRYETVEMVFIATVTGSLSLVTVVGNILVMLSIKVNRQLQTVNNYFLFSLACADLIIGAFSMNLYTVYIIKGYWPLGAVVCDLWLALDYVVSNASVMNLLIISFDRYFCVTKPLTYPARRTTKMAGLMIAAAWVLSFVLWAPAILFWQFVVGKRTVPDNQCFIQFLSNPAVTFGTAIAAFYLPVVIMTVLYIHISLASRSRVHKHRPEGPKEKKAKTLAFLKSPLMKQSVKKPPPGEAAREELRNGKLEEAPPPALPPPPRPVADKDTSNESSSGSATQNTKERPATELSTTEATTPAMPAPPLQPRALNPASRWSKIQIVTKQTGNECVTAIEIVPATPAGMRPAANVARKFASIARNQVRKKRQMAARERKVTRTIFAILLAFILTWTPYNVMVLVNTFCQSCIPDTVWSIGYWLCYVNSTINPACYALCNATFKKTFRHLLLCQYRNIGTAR
M4 PAM: potentiates acetylcholine response at human M4 receptor; CHO-K1 hM4/Gqi5, Fluo-8 calcium fluorescence, ACh EC20; 0% = ACh EC20, 100% = maximal ACh; activation, % at 3 µM; 0.4% of 360,000 active; AID 624126;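 active = activation above its plate's cutoff, the mean activation of sample wells plus 3 SD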
CHRM4 antagonist: CHRM4 antagonism in calcium assay; 0.73% of 360,000 active; AID 624125; CHO-hM4 cells, ACh EC80, Fluo-8 calcium fluorescence; inhibition, % at 3 µM; P08173;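 active = inhibition above its plate's cutoff, the mean inhibition of sample wells plus 3 SD, cut at about 27% in these data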;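 note: 0% = acetylcholine EC80 with DMSO and 100% = DMSO without agonist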
CHRM5 antagonist: blocks acetylcholine activation of human M5 receptor | P08912 | CHO-hM5 cells, Fluo-8 calcium fluorescence, ACh EC80 | inhibition, % at 3 µM | 0.59% of 360,000 active;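 active = inhibition above a per-plate cutoff, the mean of that plate's test compounds plus 3 SD, cut at about 27% in these data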;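 note: 0% = acetylcholine EC80 with DMSO and 100% = DMSO without agonist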
M5 ag: agonists of human muscarinic M5 receptor (CHRM5); CHO-K1 hM5 cells, Fluo-8 calcium fluorescence; 0% DMSO wells, 100% maximal acetylcholine response; activation, % at 3 µM; 0.19% of 360,000 active; AID 624037;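 active = activation above the run's mean over test compounds plus 3 SD, cut at about 23% in these data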;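 note: signal is peak over basal fluorescence ratio across the kinetic read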
CHRM5 PAM: potentiates acetylcholine response at human M5 receptor | P08912 | CHO-K1 hM5, Fluo-8 calcium, ACh EC20 PAM; 0% = ACh EC20, 100% = ACh EC100 | activation, % at 3 µM | 0.3% of 360,000 active;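 active = activation above the run cutoff, the mean activation of all test compounds plus 3 SD, cut at about 18% in these data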
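system = human M5 receptor in CHO-K1 cells | reagent = EC20 acetylcholine as agonist stimulus | compound dosing = single-point, 3 µM nominal | incubation = Fluo-8 loading 80 min at 37 °C plus 30 min room temperature | detection = Fluo-8 calcium dye fluorescence, kinetic read | benchmarks = low control EC20 acetylcholine (0%), high control EC100 acetylcholine (100%)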
* marks the source's active call; other numbers are inactive results.

SMILES	M4 ag	M4 PAM	CHRM4 antagonist	CHRM5 antagonist	M5 ag	CHRM5 PAM
CC1CCN(S(=O)(=O)c2ccc(N=NC3=C(O)CC(C)(C)CC3=O)cc2)CC1	1	6	-11	2	-3	-3
CC(C)c1nc2n[nH]c(N)c2c2c1CCCC2	1	23*	-2	-8	4	16
O=C(NCCN1CCN(Cc2ccccc2)CC1)Nc1cc(Cl)cc(Cl)c1	45*	-53	43*	21	13	-28
CCC1(c2ccc(F)cc2)NC(=O)N(CC(=O)Nc2ccc(C(N)=O)cc2)C1=O (stereo unspecified)	1	2	7	9	-1	5
COCCn1c(SCC(=O)Nc2cc(C)on2)nc2c(c1=O)SC(C)C2 (stereo unspecified)	1	4	5	2	-2	9
NC(Cc1ccc(Cl)cc1)c1csc(NC(=O)Nc2ccccc2)n1 (stereo unspecified)	28	-2	27*	7	4	1
Cc1ccccc1CS(=O)(=O)c1ncc(Cl)c(C(=O)Nc2ccc(F)cc2)n1	3	-4	29*	14	-4	1
Cc1noc(C)c1C(=O)N1CCC1(C)C(=O)NS(=O)(=O)c1ccc(F)cc1F (stereo unspecified)	2	1	3	4	1	-3
COC(=O)c1oc2ccc(Br)cc2c1NC(=O)CCCN1C(=O)c2ccccc2C1=O	1	-17	98*	29*	-4	-23
Cc1cccnc1C(NC(=O)C1CCN(Cc2ccc(Oc3ccccc3)cc2)CC1)c1ccccc1 (stereo unspecified)	3	-13	29*	16	-3	-19
C=CCn1c(C)c(C(C)=O)c(N2CCN(c3ccccc3)CC2)nc1=S	1	-21	30*	5	-7	-13
O=C(c1cc(COc2ccc3ncccc3c2)on1)N1CCCCCC1	22	-4	3	27*	10	-27
CCC(=O)N1CCN(c2nc3ccccc3s2)CC1	4	4	-4	-1	4	-4
CCN1CCN(Cc2c3ccccc3cc3ccccc23)CC1	1	-1	-3	12	-9	0
O=C(CCNc1ccc(Cc2ccncc2)cc1)c1cccc([N+](=O)[O-])c1	3	-19	28*	22	-8	-16
CCOC(=O)c1c(NC(=O)COC(=O)c2ccc(Cl)nc2)sc(C(=O)N(C)C)c1C	5	8	-12	4	7	-3
CCC(=O)Nc1cccc2c1C(=O)N(C)C2=O	0	10	-6	-9	-2	3
CCC1C(=O)N=C(SCC(=O)Nc2cccc3ccccc23)NC1=O (stereo unspecified)	1	28*	9	-7	1	5
Cc1cc(C)c(OCCOCCN2CCCC2)c(C)c1	1	-17	-1	8	-12	2
O=S(=O)(Nc1nc2ccccc2[nH]1)c1ccccc1	0	-20	19	8	-7	-18
CCOC(=O)C1CCN(c2nc3ccccc3nc2C(C#N)C(=O)OC(C)C)CC1 (stereo unspecified)	0	0	3	1	-4	-3
CN(C(=O)COC(=O)C1=COCCO1)C1(C#N)CCCCC1	1	13	-2	2	5	16
Cn1nc(C(F)(F)F)c(-c2ccc(F)cc2)c1NC(=O)Nc1ccc(F)cc1	15	-14	10	33*	-2	-23
CC1CCCC(NC(=O)CCC(=O)NCc2ccccc2)C1C (stereo unspecified)	1	0	-2	-5	5	0
COc1ccc(NC(=O)COc2ccccc2C(=O)NCC(c2ccccc2)N(C)C)cc1Cl (stereo unspecified)	12	-6	15	57*	-6	-19
SMILES	M4 ag	M4 PAM	CHRM4 antagonist	CHRM5 antagonist	M5 ag	CHRM5 PAM
COc1ccc(Nc2nnc(SCC(=O)c3cc(C)n(CC4CCCO4)c3C)s2)cc1 (stereo unspecified)	6	-9	-5	-4	-6	-17
Cc1nnc(N2CCOCC2)c2ccccc12	0	25*	-9	-8	-3	17
COc1cc(/C=C2\COC/C(=C\c3ccc(O)c(OC)c3)C2=O)ccc1O	11	-8	6	10	-12	-16
Cc1ccc(Cn2c(SCCN3CCCCC3)nc3c2c(=O)n(C)c(=O)n3C)cc1	0	-1	-2	-4	-7	0
OC[C@H]1O[C@@H](c2nc(-c3ccccc3Br)no2)[C@H](O)[C@@H](O)[C@H]1O	0	2	11	3	0	-4
O=C(NC(NNc1ccc([N+](=O)[O-])cc1)(C(F)(F)F)C(F)(F)F)c1ccc(F)cc1	13	-9	9	29*	9	-17
COc1ccccc1NC(=O)c1cc2c(=O)n(C)c3ccccc3c2n1C	10	-22	54*	15	-3	-17
COc1ccc(OC)c(C2CC(=O)N3CN(c4ccccc4F)CSC3=C2C#N)c1 (stereo unspecified)	0	3	-10	-13	-1	22*
COc1ncnc2c1cnn2-c1ccccc1	1	27*	-16	-8	0	4
COc1ccc(CNCCc2ccc(Cl)cc2)cc1OCc1ccccc1	20	-11	12	17	12	-17
CC(=O)C1=C(O)C(=O)N(c2cc(C(C)(C)C)on2)C1c1ccc(Br)cc1 (stereo unspecified)	0	30*	-1	0	3	6
CCOC(=O)C1CCCN(C(=S)Nc2cccc(Cl)c2)C1 (stereo unspecified)	6	-4	7	-2	33*	-12
Cc1cccc(C)c1NC(=O)CN(C)C(=O)c1ccc(OCc2ccccc2)cc1	1	16*	-15	-4	1	7
Cc1ccc(NC(=O)c2nc(S(=O)(=O)Cc3ccccc3C)ncc2Cl)cc1C	5	-8	36*	4	-5	0
CC(C)Cn1c(N)c(C(=O)COC(=O)/C=C/c2cccs2)c(=O)n(C)c1=O	14	-22	12	16	8	-14
CCOC(=O)N1CCN(C(=O)CNC(=O)Cn2cnc3ccccc3c2=O)CC1	0	21*	14	3	-3	8
NC(=O)c1ccsc1NC(=O)CSc1ccccc1F	4	3	5	2	5	0
CCOC(=O)c1ccccc1NC(=S)N1CCN(C2CCCCC2)CC1	0	8	-5	9	-6	-2
